# Measurements taken from publication PMC10692362 (Acta Pharmaceutica Sinica. B, 2023).
# Numbering of substitutions follows the chain as printed. Values joined by “and” are separate entries in the source; they are usually repeats but may differ in a detail not shown here. Equal entries are not always repeated.
# Experiments:
# human ERα LBD = target: T1, human ERα LBD (Homo sapiens, UniProt P03372); test: Competitive fluorescence polarization binding assay, ERα
# T1 sequence (P03372 311-547 limits assumed): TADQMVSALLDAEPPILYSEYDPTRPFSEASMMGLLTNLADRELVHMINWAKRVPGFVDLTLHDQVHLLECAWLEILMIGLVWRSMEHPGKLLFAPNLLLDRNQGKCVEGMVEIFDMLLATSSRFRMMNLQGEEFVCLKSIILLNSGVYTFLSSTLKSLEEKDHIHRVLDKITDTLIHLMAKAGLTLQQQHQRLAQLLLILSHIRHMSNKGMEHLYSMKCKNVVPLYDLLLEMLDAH
# T-47D cells = test: Cell viability assay; assay type: cell-based, human; details: Homo sapiens, T47D, 72 h, read-out: T-47D IC50
# T-47D^D538G cells = test: Cell viability assay; assay type: cell-based, human; details: Homo sapiens, 72 h, read-out: T-47D^D538G IC50
# ERα C530S mutant = target: T2, ERα C530S mutant (Homo sapiens, UniProt P03372, C530S); test: Transcriptional activity; assay type: cell-based
# T2 sequence (P03372 1-595 C530S): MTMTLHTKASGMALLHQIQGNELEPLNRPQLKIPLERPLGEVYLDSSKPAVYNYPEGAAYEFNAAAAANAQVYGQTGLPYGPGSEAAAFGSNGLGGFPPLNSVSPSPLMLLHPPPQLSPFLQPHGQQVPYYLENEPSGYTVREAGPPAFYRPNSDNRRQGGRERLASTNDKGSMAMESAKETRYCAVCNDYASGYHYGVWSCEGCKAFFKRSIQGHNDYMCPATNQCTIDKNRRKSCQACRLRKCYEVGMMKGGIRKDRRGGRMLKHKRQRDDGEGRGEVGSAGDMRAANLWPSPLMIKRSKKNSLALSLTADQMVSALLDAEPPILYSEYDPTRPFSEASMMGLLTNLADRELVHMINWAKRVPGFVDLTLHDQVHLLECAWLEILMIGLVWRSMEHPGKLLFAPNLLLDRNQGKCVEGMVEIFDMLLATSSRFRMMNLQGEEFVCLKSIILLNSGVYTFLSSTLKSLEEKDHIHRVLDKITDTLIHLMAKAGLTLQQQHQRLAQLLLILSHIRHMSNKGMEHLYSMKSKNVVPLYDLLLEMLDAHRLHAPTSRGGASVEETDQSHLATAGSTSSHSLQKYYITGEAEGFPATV
# ERα [1] = target: T3, ERα (Homo sapiens, UniProt P03372); test: Immunoblot analysis of ERα degradation in MCF-7 cells; assay type: cell-based
# T3 sequence (P03372 1-595): T2 sequence (P03372 1-595 C530S) with S530C
# ERα [2] = target: T3, ERα; test: Immunoblot analysis of ERα degradation in LCC-2 cells; assay type: cell-based; details: 5 μmol/L over 12 h
# ERα D538G = target: T4, ERα D538G (Homo sapiens, UniProt P03372, D538G); test: Immunoblot analysis of ERα degradation in T-47D^D538G cells; assay type: cell-based; details: 5 μmol/L over 12 h
# T4 sequence (P03372 1-595 D538G): T2 sequence (P03372 1-595 C530S) with S530C, D538G
# ERα [3] = test: Immunoblot analysis of ERα degradation across ERα^WT and ERα^MUT BC cell lines; assay type: cell-based, human; details: 5 μmol/L 29c with 10 μmol/L MG-132
# ERβ = ERβ (Homo sapiens, UniProt Q92731); assay type: cell-based; details: 5 μmol/L, HEK-293T cells
# ERβ, sequence (Q92731 whole entry): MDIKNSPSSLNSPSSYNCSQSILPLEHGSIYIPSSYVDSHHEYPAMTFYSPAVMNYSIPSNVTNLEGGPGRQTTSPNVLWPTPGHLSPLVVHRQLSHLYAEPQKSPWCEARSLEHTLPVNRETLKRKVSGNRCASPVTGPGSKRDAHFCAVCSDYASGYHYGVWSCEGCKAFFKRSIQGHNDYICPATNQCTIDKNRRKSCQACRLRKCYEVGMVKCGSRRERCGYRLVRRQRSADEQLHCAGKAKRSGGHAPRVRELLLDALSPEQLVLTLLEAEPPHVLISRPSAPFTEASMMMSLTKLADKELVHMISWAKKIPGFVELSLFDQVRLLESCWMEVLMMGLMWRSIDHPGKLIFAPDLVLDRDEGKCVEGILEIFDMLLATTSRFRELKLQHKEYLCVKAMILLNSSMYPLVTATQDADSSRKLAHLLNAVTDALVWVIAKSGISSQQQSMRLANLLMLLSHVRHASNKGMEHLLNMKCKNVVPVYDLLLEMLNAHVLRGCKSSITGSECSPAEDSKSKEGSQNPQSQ
# Outline: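 Transfected HEK-293T cells treated with test compound; ERβ protein assessed by immunoblot. Lysates prepared with RIPA buffer, resolved by SDS-PAGE and transferred to PVDF. Membranes blocked in 5% skim milk and developed by ECL, with β-actin as loading control.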
smiles,measurement,setting,value
"CC(C)=CC(=O)Nc1ccc(C2=C(c3ccc(O)cc3)C3OC2CC3S(=O)(=O)N(CC(F)(F)F)c2ccc(O)cc2)cc1 (stereo not shown) [Compound 29c, N-(4-(3-(4-Hydroxyphenyl)-5-(N-(4-hydroxyphenyl)-N-(2,2,2-trifluoroethyl)sulfamoyl)-7-oxabicyclo[2.2.1]hept-2-en-2-yl)phenyl)-3-methylbut-2-enamide]",Ki,human ERα LBD,0.09 nM
same,RBA ERα,"human ERα LBD; IC50 estradiol/IC50 compound × 100, estradiol = 100%",30.44% and 30.44 ± 1.13%
same,α/β ratio,human ERα LBD; ratio of RBA ERα to RBA ERβ,49.90
same,IC50,T-47D cells,870 ± 150 nM
same,IC50,T-47D^D538G cells,1910 ± 180 nM
same,IC50,ERα C530S mutant,290 nM
same,Agonist mode ERα C530S Eff (%E2),"ERα C530S mutant; ERα C530S mutant, HEK-293T",2 ± 1 %E2
same,Antagonist mode ERα C530S Eff (%E2),"ERα C530S mutant; ERα C530S mutant, HEK-293T",33 ± 2 %E2
same,Effect of C530S mutation on antagonistic activity,"ERα C530S mutant; HEK-293T^C530S cells, compared with wild type",decreased
same,"ERα degradation time course, MCF-7",ERα [1]; 5 μmol/L over 24 h,completely degraded
same,ERα degradation (immunoblot) at 1 μmol/L,"ERα [1]; MCF-7 cells, 1 μmol/L",efficient ability to degrade ERα
same,ERα degradation (immunoblot),"ERα [1]; MCF-7 cells, 1 or 5 μmol/L",effective in inducing ERα degradation
same,"ERα degradation time course, LCC-2",ERα [2],completely degraded
same,"ERα degradation time course, T-47D^D538G",ERα D538G,completely degraded
same,ERα degradation with proteasome inhibitor,ERα [3],lost its ability to degrade ERα
same,ERβ degradation (immunoblot),ERβ,no degradation capacity for ERβ
